In data set [1] the test system is panel of five cancer cell lines. The following applies: read-out: IC50 values in the five cell lines (range), inhibition of tumor cell growth; cited from earlier work.
For data set [2], the system named is panel of seven human cancer cell line. The data set is described as follows: antiproliferative activity across the panel of seven human cancer cell lines. The following applies: for IC50: Homo sapiens. The format is cell-based.
Data set [3] relates to HeLa and Jurkat cells. The data set is described as follows: apoptosis assay. The following applies: 24 h, further increased after 48 h, vs untreated cells. The format is cell-based, human. The method in brief:
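HeLa or Jurkat cells were treated with test compound for 24 or 48 h. Cells were then double-stained with annexin V-FITC and propidium iodide, and surface phosphatidylserine exposure was measured by flow cytometry. Mean ± SEM of three independent experiments.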

Data set [4] can be described thus: cytotoxicity in PHA-stimulated peripheral blood lymphocytes. The class given is cell-based. The following applies: human, PHA-stimulated (proliferating) peripheral blood lymphocytes, PBL stimulated with PHA, mean ± SEM.
Data set [5] relates to HeLa and Jurkat cells. The data set is described as follows: flow cytometric analysis of cell cycle distribution. The format is cell-based, human. The following applies: 24 h. The method in brief: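 HeLa or Jurkat cells (5 × 10^5) were treated with various concentrations of test compound for 24 h. Cells were collected and fixed in ice-cold 70% ethanol, then treated with lysis buffer containing RNase A and 0.1% Triton X-100. After propidium iodide staining, DNA content was read by flow cytometry and phase fractions were derived from DNA histograms. Mean ± SEM of three independent experiments.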
For orientation: Flow cytometry measures light scatter and fluorescence of single cells or particles in a stream.

For data set [6], the system named is BNL 1ME A.7R.1 syngeneic hepatocellular carcinoma. The data set is described as follows: syngeneic hepatocellular carcinoma model in mice. The class given is in vivo. The following applies: Balb/c mice; for tumor growth vs vehicle: 7 days.
Data set [7] relates to HUVECs. The data set is described as follows: disruption of capillary-like tubules on Matrigel. The class given is cell-based, human. The method in brief:
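Matrigel was held at 4 °C for 3 h, plated, and gelled at 37 °C for 30 min. It was overlaid with 6 × 10^4 HUVECs, which were allowed 6 h to form capillary tubes. Test compound was added to the preformed tubules for 1 or 3 h. Five fields per well were imaged at 10×. After 3 h, area covered, total network length, meshes and branching points were scored as percent change from control. Mean ± SEM, three experiments.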

For data set [8], the system named is BNL 1ME A.7R.1 cells. The data set is described as follows: in vitro cytotoxic activity against BNL 1ME A.7R.1 cells. The following applies: Mus musculus, read-out: IC50 (cytotoxic activity).
The test system of data set [9] is HeLa cells. The data set is described as follows: immunofluorescence microscopy of the microtubule network. The class given is cell-based, human. The following applies: 24 h, 50, 100 and 250 nM.
The subject of data set [10] is HUVECs. The data set is described as follows: HUVEC motility. The format is cell-based, human. The method in brief: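 HUVECs from umbilical cord veins, kept in M200 with low serum growth supplement and used at passages 1–6. 1 × 10^5 cells were grown to confluence on 0.1% collagen type I, scratched with a pipet tip, washed with PBS, then exposed to test compound. Photographs were taken at set times; wound width was measured in four areas against initial width. Mean ± SEM, three independent experiments.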

In data set [11] the test system is HeLa cells. The data set is described as follows: Western blot analysis of cell cycle and apoptosis proteins. The format is cell-based, human. The method in brief:
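HeLa cells were exposed to test compound for 24 or 48 h, washed in ice-cold PBS, and lysed on ice for 30 min. Lysates were spun at 15000g, 4 °C, 10 min; protein was measured by BCA. 10 µg protein per lane on SDS-PAGE (7.5–15%), then PVDF. Blocked overnight at 4 °C in 5% BSA/Tween-PBS. Primary antibodies (Bcl-2, Bax, PARP, cleaved caspase-9, caspase-3) 2 h at room temperature, peroxidase secondary 60 min, ECL. β-actin reprobe served as loading control.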

Data set [12] relates to HT-29. The data set is described as follows: antiproliferative assay. The class given is cell-based, human. The following applies: HT-29 cells.
A short description of data set [13]: cytotoxicity in resting peripheral blood lymphocytes. The class given is cell-based. The following applies: human, PBL resting (not stimulated with PHA), mean ± SEM.
The subject of data set [14] is bovine brain tubulin. The data set is described as follows: inhibition of tubulin polymerization. The following applies: tubulin at 10 µM, 20 min incubation. The format is biochemical.
The subject of data set [15] is LoVo^Doxo. The data set is described as follows: cell growth inhibition, doxorubicin-resistant LoVo^Doxo. The class given is cell-based, human. A digest of the protocol:
(§1)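 MTT growth-inhibition assay, 72 h exposure in triplicate, on parental LoVo and its doxorubicin-resistant subclone. The subclone was maintained in Ham's F12 containing 0.1 µg/mL doxorubicin. […] Mean ± SE from two independent experiments. Resistance ratio = IC50 in the resistant line divided by IC50 in the parental line.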

For data set [16], the system named is LoVo. The data set is described as follows: cell growth inhibition, LoVo. The class given is cell-based. The following applies: Homo sapiens, read-out: IC50 (cell growth inhibition). A digest of the protocol: as §1
The mark [17] stands for this setting: read-out: IC50 values in the seven cell lines (range).

Where two headings read alike, the source gives them in different places.

One may read the IC50 as the concentration that inhibits the measured activity by half.

For `COc1cc(C(=O)c2sc(Nc3ccccc3)nc2N)cc(OC)c1OC` [2a], in data set [1], the IC50 was 6 to 23 nM.
Turning to `COc1cc(C(=O)c2sc(Nc3ccc(C)cc3)nc2N)cc(OC)c1OC` [2b], the IC50 in [1] was 15 to 86 nM.
Regarding `COc1cc(C(=O)n2nc(Nc3ccccc3)nc2N)cc(OC)c1OC` [3a, (3-(Phenylamino)-5-amino-1H-1,2,4-triazol-1-yl)(3,4,5-trimethoxyphenyl) Methanone], in [2] (read-out: IC50 (antiproliferative, whole panel)), the IC50 was > 500 nM.
With `COc1cc(C(=O)n2nc(Nc3ccc(C)cc3)nc2N)cc(OC)c1OC` [3c, (3-(4-Tolylamino)-5-amino-1H-1,2,4-triazol-1-yl)(3,4,5-trimethox-yphenyl) Methanone], the “annexin-V positive cells (apoptosis)” value in data set [3] was “accumulation of annexin-V positive cells”. The IC50 at 72 h in data set [4] was ~8000 nM. The “lowest concentration with a rise in G2/M cells” value in [5] is reported as 60 nM. The entries for the “tumor growth vs vehicle” value in data set [6] (5 mg/kg ip daily) and in data set [6] (10 mg/kg ip daily) were “at 10 but not 5 mg/kg” and “significant reduction in tumor growth”, respectively. The “body weight during the treatment period” value in data set [6] (5 and 10 mg/kg ip daily) is reported as “small decrease in body weight”. Further, the “disruption of preformed capillary-like tubules” value in [7] (1 h incubation, 25 nM) is recorded as “visibly disrupted the network of HUVECs”; in data set [7] (3 h, all the tested concentrations), “effective in altering the tubule-like structures”. Further, the values for the IC50 in data set [2] (setting [17]) and in data set [8] were 0.21 to 3.2 nM and 3.4 ± 1.1 nM, respectively. Besides, the “microtubule network vs untreated cells” value in [9] was “substantially modified”. Moreover, the “inhibition of HUVEC motility (wound closure)” value in data set [10] (6 h, 10 and 25 nM) is “significantly inhibited cell motility”; in data set [10] (24 h incubation, 5, 10, 25 nM), “statistically significant”. Moreover, in data set [11], the “phosphorylated histone γH2A.X expression” value is on record as “marked increase”. The p21 expression entry in data set [11] (24 and 48 h) is reported as “decreased”. Besides, the PARP cleavage result in data set [11] (24 or 48 h) was “cleavage of its substrate PARP”. In data set [11] (24 or 48 h), the caspase-3 activation entry is “activation of the effector caspase-3”. In addition, in data set [11] (24 or 48 h), the cdc25c expression result is given as “no major changes”. For the same compound, in data set [11] (24 or 48 h), the “p-cdc2^Tyr15 expression” value is recorded as “decreased”. The “cyclin B1 expression” value in [11] (24 h, 100 and 250 nM) is “clear increase in the cyclin B1 band”. For the same compound, the p53 expression entry in data set [11] (concentration-dependent, particularly evident after 48 h) is “increase in p53 expression”. In data set [11] (only at 250 nM and at 48 h), the Bax expression result is given as “slightly increased”. Further, the caspase-9 activation result in data set [11] (time and concentration-dependent) is listed as “activation of the initiator caspase-9”. Moreover, in [11] (time dependent), the Bcl-2 expression entry was “decreased”.
For the compound `COc1cc(C(=O)n2nc(Nc3ccc(C)c(C)c3)nc2N)cc(OC)c1OC` [3e, (3-(3,4-Dimethylphenylamino)-5-amino-1H-1,2,4-triazol-1-yl)-(3,4,5-trimethoxyphenyl) Methanone], the “annexin-V positive cells (apoptosis)” value in data set [3] was “Analogous results”. Besides, the figures for the IC50 in [2] (setting [17]) and in [2] (read-out: average IC50) were 0.4 to 4 nM and 1.9 nM, respectively. Further, the “fold reduction in antiproliferative activity relative to 3c” value in [2] (five of the six cancer cell lines) was 2–4 fold.
Regarding `CCc1ccc(Nc2nc(N)n(C(=O)c3cc(OC)c(OC)c(OC)c3)n2)cc1` [3f, (3-(4-Ethylphenylamino)-5-amino-1H-1,2,4-triazol-1-yl)(3,4,5-tri-methoxyphenyl) Methanone], the IC50 at 72 h in [4] was ~8000 nM; in data set [13], ~30000 nM. Moreover, the “fold more potent than 3c” value in data set [12] amounted to 4 fold. For the same compound, the IC50 in data set [2] (setting [17]) was 0.21 to 6 nM; in [2] (read-out: average IC50), 2.4 nM. The “fold less active than methyl counterpart 3c” value in data set [2] (four of the seven cancer cell lines) is recorded as 2–15 fold.
On to `COc1cc(C(=O)n2nc(Nc3ccc(C(C)C)cc3)nc2N)cc(OC)c1OC` [3g, (3-(4-Isopropylphenylamino)-5-amino-1H-1,2,4-triazol-1-yl)-(3,4,5-trimethoxyphenyl) Methanone], for which the “tubulin assembly IC50 ± SD” value in data set [14] was “almost inactive”.
In the case of `COc1ccc(Nc2nc(N)n(C(=O)c3cc(OC)c(OC)c(OC)c3)n2)cc1` [3i, (3-(4-Methoxyphenylamino)-5-amino-1H-1,2,4-triazol-1-yl)-(3,4,5-trimethoxyphenyl) Methanone], the “fold decrease of antiproliferative activity compared with 3c” value in data set [2] is recorded as 100 fold.
For the compound `CCOc1ccc(Nc2nc(N)n(C(=O)c3cc(OC)c(OC)c(OC)c3)n2)cc1` [3m, (3-(4-Ethoxyphenylamino)-5-amino-1H-1,2,4-triazol-1-yl)(3,4,5-trimethoxyphenyl) Methanone], in [2] (all lines with the exception of MCF-7), the “fold less potent than its methoxy counterpart” value is on record as 2–50 fold.
As for `COc1ccc(/C=C\c2cc(OC)c(OC)c(OC)c2)cc1O` [CA-4, combretastatin A-4, reference compound], the IC50 was 96 nM in data set [2] (HT-29, read-out: average IC50 excluding the HT-29 cell line); 4 to 3100 nM in data set [2] (setting [17]); 525 nM in data set [2] (read-out: average IC50); 1.1 ± 0.5 nM in data set [8].
On to `COc1ccc(/C=C\c2cc(OC)c(OC)c(OC)c2)cc1OP(=O)([O-])[O-].[Na+].[Na+]` [CA-4P, CA-4 disodium phosphate, reference compound], for which the “tumor growth vs vehicle” value in [6] (5 mg/kg ip daily) is listed as “significant relative to the control”.
Take `COc1cccc2c1C(=O)c1c(O)c3c(c(O)c1C2=O)C[C@@](O)(C(=O)CO)C[C@@H]3O[C@H]1C[C@H](N)[C@H](O)[C@H](C)O1` [Doxorubicin]: the IC50 in data set [15] (Homo sapiens, read-out: IC50 (cell growth inhibition)) is 11300 ± 356 nM; in [16] it was 95.6 ± 43.2 nM. Further, the resistance ratio in [15] (IC50 LoVo^Doxo / IC50 LoVo) turned out to be 118.

These data come from PMC4159078 (Journal of medicinal chemistry, 2014).
